Experimental data published in ChEMBL document CHEMBL1629597, “In vitro evaluation of the antimicrobial activity of ceftaroline against cephalosporin-resistant isolates of Streptococcus pneumoniae” (2009).
≈ marks a conversion by molar mass, not a printed value.

Columns and labels:
Type in all cases: functional
[1] = tested on: Streptococcus pneumoniae; test: Antimicrobial activity against Streptococcus pneumoniae 3191 by broth microdilution method
[2] = tested on: Streptococcus pneumoniae; test: Antimicrobial activity against Streptococcus pneumoniae R6 transformed with Streptococcus pneumoniae 72521 genomic DNA, pbp2x, pbp1a and pbp2b genes by broth microdilution method
Method in brief: (§1)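 Reference broth microdilution MIC per CLSI guidelines, testing ceftaroline, penicillin, ceftriaxone and cefotaxime against susceptible laboratory strain R6 and R6 transformants. The transformants carry pbp and/or murM genes with β-lactam-resistance mutations, or genomic DNA, from donors 3191 (Hungarian clone) and 72521 (French isolate). MICs are in μg/ml.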

[3] = tested on: Streptococcus pneumoniae; test: Antimicrobial activity against Streptococcus pneumoniae 72521 by broth microdilution method
[4] = tested on: Streptococcus pneumoniae; test: Antimicrobial activity against Streptococcus pneumoniae R6 transformed with Streptococcus pneumoniae 3191 pbp2x, pbp2b, murM and Streptococcus pneumoniae 72521 pbp1a genes by broth microdilution method; method in brief: as §1
[5] = tested on: Streptococcus pneumoniae; test: Antimicrobial activity against Streptococcus pneumoniae R6 transformed with Streptococcus pneumoniae 72521 pbp2x, pbp1a and pbp2b genes by broth microdilution method; method in brief: as §1
[6] = tested on: Streptococcus pneumoniae; test: Antimicrobial activity against Streptococcus pneumoniae R6 transformed with Streptococcus pneumoniae 72521 murM, pbp2x, pbp2b and Streptococcus pneumoniae 3191 pbp1a genes by broth microdilution method; method in brief: as §1
[7] = tested on: Streptococcus pneumoniae; test: Antimicrobial activity against Streptococcus pneumoniae R6 transformed with Streptococcus pneumoniae 72521 pbp2x, pbp2b and Streptococcus pneumoniae 3191 pbp1a genes by broth microdilution method; method in brief: as §1
[8] = tested on: Streptococcus pneumoniae; test: Antimicrobial activity against Streptococcus pneumoniae R6 transformed with Streptococcus pneumoniae 3191 pbp2x, pbp2b, pbp1a and Streptococcus pneumoniae 72521 murM genes by broth microdilution method; method in brief: as §1
[9] = tested on: Streptococcus pneumoniae; test: Antimicrobial activity against Streptococcus pneumoniae R6 transformed with Streptococcus pneumoniae 72521 pbp2x and pbp2b genes by broth microdilution method; method in brief: as §1
[10] = tested on: Streptococcus pneumoniae; test: Antimicrobial activity against Streptococcus pneumoniae R6 transformed with Streptococcus pneumoniae 3191 pbp2x and pbp1a genes by broth microdilution method; method in brief: as §1
[11] = tested on: Streptococcus pneumoniae; test: Antimicrobial activity against Streptococcus pneumoniae R6 transformed with Streptococcus pneumoniae 3191 pbp2x gene by broth microdilution method; method in brief: as §1
[12] = tested on: Streptococcus pneumoniae; test: Antimicrobial activity against Streptococcus pneumoniae R6 transformed with Streptococcus pneumoniae 72521 genomic DNA, pbp2x, pbp1a, pbp2b and Streptococcus pneumoniae 3191 pbp1a genes by broth microdilution method; method in brief: as §1
[13] = tested on: Streptococcus pneumoniae; test: Antimicrobial activity against Streptococcus pneumoniae by broth microdilution method
[14] = tested on: Streptococcus pneumoniae; test: Antimicrobial activity against Streptococcus pneumoniae R6 transformed with Streptococcus pneumoniae 3191 pbp2b, pbp1a and murM genes by broth microdilution method; method in brief: as §1
[15] = tested on: Streptococcus pneumoniae; test: Antimicrobial activity against Streptococcus pneumoniae R6 transformed with Streptococcus pneumoniae 3191 pbp2x, pbp2b, pbp1a genes by broth microdilution method; method in brief: as §1
[16] = tested on: Streptococcus pneumoniae; test: Antimicrobial activity against Streptococcus pneumoniae R6 transformed with Streptococcus pneumoniae 72521 pbp2x, pbp1a, pbp2b genes and Streptococcus pneumoniae 3191 genomic DNA by broth microdilution method; method in brief: as §1
[17] = tested on: Streptococcus pneumoniae; test: Antimicrobial activity against Streptococcus pneumoniae R6 transformed with Streptococcus pneumoniae 72521 pbp2x, pbp1a, pbp2b and Streptococcus pneumoniae 3191 murM genes by broth microdilution method; method in brief: as §1
[18] = tested on: Streptococcus pneumoniae; test: Antimicrobial activity against Streptococcus pneumoniae R6 transformed with Streptococcus pneumoniae 3191 pbp2x and pbp2b genes by broth microdilution method; method in brief: as §1
[19] = tested on: Streptococcus pneumoniae; test: Antimicrobial activity against Streptococcus pneumoniae R6 transformed with Streptococcus pneumoniae 3191 pbp2x and Streptococcus pneumoniae 72521 pbp2b genes by broth microdilution method; method in brief: as §1
[20] = tested on: Streptococcus pneumoniae; test: Antimicrobial activity against Streptococcus pneumoniae R6 by broth microdilution method; method in brief: as §1
[21] = tested on: Streptococcus pneumoniae; test: Antimicrobial activity against Streptococcus pneumoniae R6 transformed with Streptococcus pneumoniae 72521 pbp2x gene by broth microdilution method; method in brief: as §1

Question: Which results are given for CC1(C)S[C@@H]2[C@H](NC(=O)[C@H](N)c3ccc(O)cc3)C(=O)N2[C@H]1C(=O)O [AMOXICILLIN]?
Answer: MIC [1]: 8 µg/mL (≈ 21.9 µM); MIC [2]: 1 µg/mL (≈ 2.74 µM); MIC [3]: 8 µg/mL (≈ 21.9 µM); MIC [4]: 1.5 µg/mL (≈ 4.1 µM); MIC [5]: 0.5 µg/mL (≈ 1.37 µM); MIC [6]: 3 µg/mL (≈ 8.21 µM); MIC [7]: 0.75 µg/mL (≈ 2.05 µM); MIC [8]: 4 µg/mL (≈ 10.9 µM); MIC [9]: 0.094 µg/mL (≈ 0.257 µM); MIC [10]: 0.032 µg/mL (≈ 0.0876 µM); MIC [11]: 0.047 µg/mL (≈ 0.129 µM); MIC [12]: 1.5 µg/mL (≈ 4.1 µM); MIC50 [13]: 8 µg/mL (≈ 21.9 µM); MIC90 [13]: > 8 µg/mL; MIC [14]: 0.023 µg/mL (≈ 0.0629 µM); MIC [15]: 4 µg/mL (≈ 10.9 µM); MIC [16]: 1 µg/mL (≈ 2.74 µM); MIC [17]: 1 µg/mL (≈ 2.74 µM); MIC [18]: 0.19 µg/mL (≈ 0.52 µM); MIC [19]: 0.19 µg/mL (≈ 0.52 µM); MIC [20]: ≤ 0.015 µg/mL

Question: With CO/N=C(\C(=O)N[C@@H]1C(=O)N2C(C(=O)O)=C(COC(C)=O)CS[C@H]12)c1csc(N)n1 [CEFOTAXIME] as the compound, how does the MIC [1] read?
Answer: 4 µg/mL (≈ 8.78 µM)

Question: And the MIC [2]?
Answer: 2 µg/mL (≈ 4.39 µM)

Question: And the MIC [3]?
Answer: 2 µg/mL (≈ 4.39 µM)

Question: And the MIC [4]?
Answer: 2 µg/mL (≈ 4.39 µM)

Question: What about the MIC [5] of the same compound?
Answer: 2 µg/mL (≈ 4.39 µM)

Question: What about the MIC [6] of the same compound?
Answer: 4 µg/mL (≈ 8.78 µM)

Question: And the MIC [7]?
Answer: 2 µg/mL (≈ 4.39 µM)

Question: And the MIC [8]?
Answer: 16 µg/mL (≈ 35.1 µM)

Question: And the MIC [9]?
Answer: 0.5 µg/mL (≈ 1.1 µM)

Question: What about the MIC [21] of the same compound?
Answer: 0.06 µg/mL (≈ 0.132 µM)

Question: And the MIC [10]?
Answer: 0.06 µg/mL (≈ 0.132 µM)

Question: And the MIC [11]?
Answer: 0.03 µg/mL (≈ 0.0659 µM)

Question: And the MIC [12]?
Answer: 4 µg/mL (≈ 8.78 µM)

Question: And the MIC50 [13]?
Answer: 8 µg/mL (≈ 17.6 µM)

Question: What about the MIC90 [13] of the same compound?
Answer: 8 µg/mL (≈ 17.6 µM)

Question: And the MIC [14]?
Answer: 0.03 µg/mL (≈ 0.0659 µM)

Question: What about the MIC [15] of the same compound?
Answer: 16 µg/mL (≈ 35.1 µM)

Question: What about the MIC [16] of the same compound?
Answer: 2 µg/mL (≈ 4.39 µM)

Question: What about the MIC [17] of the same compound?
Answer: 2 µg/mL (≈ 4.39 µM)

Question: And the MIC [18]?
Answer: 0.5 µg/mL (≈ 1.1 µM)

Question: What about the MIC [19] of the same compound?
Answer: 1 µg/mL (≈ 2.2 µM)

Question: What about the MIC [20] of the same compound?
Answer: 0.03 µg/mL (≈ 0.0659 µM)

Question: CO/N=C(\C(=O)N[C@@H]1C(=O)N2C(C(=O)O)=C(CSc3nc(=O)c(O)nn3C)CS[C@H]12)c1csc(N)n1 [CEFTRIAXONE] was tested. Which MIC [1] did it give?
Answer: 8 µg/mL (≈ 14.4 µM)

Question: And the MIC [2]?
Answer: 0.5 µg/mL (≈ 0.902 µM)

Question: And the MIC [3]?
Answer: 4 µg/mL (≈ 7.21 µM)

Question: What about the MIC [4] of the same compound?
Answer: 4 µg/mL (≈ 7.21 µM)

Question: What about the MIC [5] of the same compound?
Answer: 0.5 µg/mL (≈ 0.902 µM)

Question: What about the MIC [6] of the same compound?
Answer: 4 µg/mL (≈ 7.21 µM)

Question: And the MIC [7]?
Answer: 2 µg/mL (≈ 3.61 µM)

Question: What about the MIC [8] of the same compound?
Answer: 8 µg/mL (≈ 14.4 µM)

Question: What about the MIC [9] of the same compound?
Answer: 1 µg/mL (≈ 1.8 µM)

Question: What about the MIC [21] of the same compound?
Answer: 0.5 µg/mL (≈ 0.902 µM)

Question: And the MIC [10]?
Answer: 2 µg/mL (≈ 3.61 µM)

Question: And the MIC [11]?
Answer: 2 µg/mL (≈ 3.61 µM)

Question: What about the MIC [12] of the same compound?
Answer: 2 µg/mL (≈ 3.61 µM)

Question: And the MIC50 [13]?
Answer: 8 µg/mL (≈ 14.4 µM)

Question: What about the MIC90 [13] of the same compound?
Answer: 8 µg/mL (≈ 14.4 µM)

Question: What about the MIC [14] of the same compound?
Answer: 0.06 µg/mL (≈ 0.108 µM)

Question: And the MIC [15]?
Answer: 4 µg/mL (≈ 7.21 µM)

Question: And the MIC [16]?
Answer: 2 µg/mL (≈ 3.61 µM)

Question: And the MIC [17]?
Answer: 1 µg/mL (≈ 1.8 µM)

Question: What about the MIC [18] of the same compound?
Answer: 1 µg/mL (≈ 1.8 µM)

Question: And the MIC [19]?
Answer: 2 µg/mL (≈ 3.61 µM)

Question: What about the MIC [20] of the same compound?
Answer: 0.03 µg/mL (≈ 0.0541 µM)

Question: How did the MIC50 [13] turn out when C[C@@H](O)[C@H]1C(=O)N2C(C(=O)O)=C(S[C@@H]3CN[C@H](C(=O)N(C)C)C3)[C@H](C)[C@H]12 [MEROPENEM] was run?
Answer: 1 µg/mL (≈ 2.61 µM)

Question: What about the MIC90 [13] of the same compound?
Answer: 2 µg/mL (≈ 5.22 µM)

Question: What does the source list for CC1(C)S[C@@H]2[C@H](NC(=O)Cc3ccccc3)C(=O)N2[C@H]1C(=O)O [PENICILLIN G]?
Answer: MIC [1]: 16 µg/mL (≈ 47.8 µM); MIC [2]: 1 µg/mL (≈ 2.99 µM); MIC [3]: 4 µg/mL (≈ 12 µM); MIC [4]: 8 µg/mL (≈ 23.9 µM); MIC [5]: 0.5 µg/mL (≈ 1.5 µM); MIC [6]: 2 µg/mL (≈ 5.98 µM); MIC [7]: 1 µg/mL (≈ 2.99 µM); MIC [8]: 8 µg/mL (≈ 23.9 µM); MIC [9]: 0.5 µg/mL (≈ 1.5 µM); MIC [21]: 0.5 µg/mL (≈ 1.5 µM); MIC [10]: 2 µg/mL (≈ 5.98 µM); MIC [11]: 2 µg/mL (≈ 5.98 µM); MIC [12]: 2 µg/mL (≈ 5.98 µM); MIC50 [13]: 8 µg/mL (≈ 23.9 µM); MIC90 [13]: 8 µg/mL (≈ 23.9 µM); MIC [14]: 0.03 µg/mL (≈ 0.0897 µM); MIC [15]: 4 µg/mL (≈ 12 µM); MIC [16]: 8 µg/mL (≈ 23.9 µM); MIC [17]: 1 µg/mL (≈ 2.99 µM); MIC [18]: 1 µg/mL (≈ 2.99 µM); MIC [19]: 2 µg/mL (≈ 5.98 µM); MIC [20]: 0.015 µg/mL (≈ 0.0449 µM)
